Measurements reported in article PMC2932703 (Molecular cancer therapeutics, 2010).
Where two headings read alike, the source gives them in different places. Blank lines part the entries; values can stand above or below the molecule they belong to.

Assays:
NTR1 promoter = assay: NTR1 promoter-luciferase reporter assay; type: cell-based, human
NTR1 mRNA [1] = assay: Northern blot of NTR1 mRNA expression in CRC cell lines; type: cell-based, human
ERK = conditions: human hepatocellular carcinoma cells; cited from earlier work
phospho-ERK1/2 = assay: Western blot of phospho-ERK1/2; type: cell-based, human; conditions: SW480 and HCT116 cells; 18 h; NaBT 2.5 mM, apicidin 1 µM, Emodin 20 µM
How it was run: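 HCT116 and SW480 cells were exposed 18 h to test compounds or DMSO vehicle. Whole-cell protein was extracted, run on bis-Tris gels and transferred to PVDF. Blots were probed overnight in TBST with phospho-ERK1/2 and total ERK1/2 antibodies, then HRP secondary for 1 h, and detected by ECL. pERK1/2 signal was quantified densitometrically relative to total ERK1/2.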

c-myc mRNA = assay: Northern blot of c-myc expression; type: cell-based, human
How it was run: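 HCT116 cells in McCoy's 5A with 10% FBS were serum-starved 24 h, pretreated with 2.5 mM test compound for 6 h, then given 100 nM NT or PBS vehicle for a further 0.5, 1 and 2 h. Total RNA (35 µg) was run on 1.2% agarose/formaldehyde gels and blotted to nylon. Blots were hybridised 8–12 h at 65°C with a 32P-UTP cRNA c-myc probe, read by autoradiography and reprobed for GAPDH.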

NTR1 mRNA [2] = conditions: breast cancer cells; cited from earlier work
NTR1 protein = assay: Western blot of NTR1 protein expression; type: cell-based, human; conditions: SW480 and HT29 cells; 2.5 mM, 18 h
How it was run: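 Cells were treated with 2.5 mM test compound or PBS vehicle for 18 h, then lysed in cell lysis buffer. Equal protein was run on bis-Tris gels and transferred to PVDF. Blots were incubated overnight in TBST with anti-human NTR1 antibody, then HRP secondary for 1 h, and detected by ECL. Blots were stripped and reprobed for β-actin; NTR1 bands were quantified densitometrically relative to β-actin.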

[3] = tested on: cholecystokinin-B receptor mRNA; assay: RNase protection assay, CCK; type: cell-based, human; conditions: HT29 and SW480 cells; 2.5 mM NaBT, 20 h
IL-8 mRNA = assay: RNase protection assay of IL-8 expression; type: cell-based, human; conditions: HCT116 cells; NaBT alone
CCK-A receptor mRNA = assay: RNase protection assay, CCK-A receptor mRNA; type: cell-based, human; conditions: NaBT treatment; data not shown
PTEN mRNA = assay: Northern blot reprobed for PTEN expression; type: cell-based, human; conditions: HT29 cells; blot stripped and reprobed
[4] = tested on: gastrin-releasing peptide receptor mRNA; assay: RNase protection assay, gastrin-releasing peptide receptor mRNA; type: cell-based, human; conditions: NaBT treatment; data not shown
COX-2 mRNA = assay: Northern blot of NT-induced COX-2 expression; type: cell-based, human; conditions: HT29 cells; NaBT 2.5 mM pretreatment 6 h, then 100 nM NT
[5] = all NTR1-positive cell lines tested: HT29, HCT116, SW480, SW620, KM20, HDACi
[6] = HT29 cells, treatment for 4h, confirmed using SW620 cells

Molecule: N#CC(=C(/N)Sc1ccccc1N)/C(C#N)=C(/N)Sc1ccccc1N [Uo126]
decrease in NTR1 promoter activity (NTR1 promoter; SW480 cells, 5 µM, 16 h): approximately 70%
NTR1 mRNA expression (NTR1 mRNA [1]): suppressed NTR1 mRNA expression in a time- and dose-dependent fashion

Molecule: CCCC(CCC)C(=O)O [valproic acid]
NTR1 mRNA expression (NTR1 mRNA [1]; [5]): suppressed NTR1
activation of ERK (ERK): decreased activation of ERK

Molecule: CCC(=O)CCCCC[C@@H]1NC(=O)[C@H]2CCCCN2C(=O)[C@H]([C@@H](C)CC)NC(=O)[C@H](Cc2cn(OC)c3ccccc23)NC1=O [apicidin]
NTR1 mRNA expression (NTR1 mRNA [1]; [6]): significantly decreased NTR1 mRNA expression
NTR1 mRNA expression (NTR1 mRNA [1]; [5]): suppressed NTR1
phospho-ERK1/2 levels (phospho-ERK1/2): significantly decreased phospho-ERK1/2 levels

Molecule: Neurotensin [NT]
c-myc expression (c-myc mRNA; 100 nM NT, 0.5 h, 1 h and 2 h, serum-starved cells): increased c-myc expression in time-dependent fashion

Molecule: CC(/C=C/C(=O)NO)=C\[C@@H](C)C(=O)c1ccc(N(C)C)cc1 [TSA, Trichostatin A]
NTR1 mRNA expression (NTR1 mRNA [1]; [6]): significantly decreased NTR1 mRNA expression
NTR1 mRNA expression (NTR1 mRNA [1]; [5]): suppressed NTR1

Molecule: [Cl-].[Li+] [LiCl]
NTR1 mRNA (NTR1 mRNA [2]): increased

Molecule: C[S+]([O-])c1ccc(-c2nc(-c3ccncc3)c(-c3ccc(F)cc3)[nH]2)cc1 (centres unmarked) [SB-203580]
NTR1 mRNA expression (NTR1 mRNA [1]): did not affect NTR1 expression

Molecule: COc1cccc(-c2cc(=O)c3ccccc3o2)c1N [PD98059]
NTR1 mRNA expression (NTR1 mRNA [1]; HCT116 and SW480 cells (also SW620, KM20 data not shown), 16 h, Uo126 0.5-5 µM, PD98059 20 µM, SB-203580 10 µM): identical to those using Uo126

cholecystokinin-B receptor mRNA expression [3]: did not affect mRNA expression
IL-8 expression (IL-8 mRNA): slightly increased IL-8 expression
CCK-A receptor mRNA expression (CCK-A receptor mRNA): did not affect mRNA expression
gastrin-releasing peptide receptor mRNA expression [4]: did not affect mRNA expression
Molecule: CCCC(=O)[O-].[Na+] [NaBT, Sodium butyrate]
NTR1 protein expression (NTR1 protein): decreased NTR1 protein expression
NTR1 promoter activity (NTR1 promoter; SW480 and HCT116 cells, 2.5 mM NaBT, 20 h): dramatically decreased NTR1 promoter activity
NTR1 expression (mRNA) (NTR1 mRNA [1]; SW480, HCT116 (Fig.1B), SW620, KM20 (data not shown), NaBT): inhibited NTR1 expression
PTEN expression (PTEN mRNA): increased PTEN expression
phospho-ERK1/2 levels (phospho-ERK1/2): significantly decreased phospho-ERK1/2 levels
basal c-myc expression (c-myc mRNA; HCT116 cells): decreased basal c-myc expression
NT-stimulated c-myc induction (c-myc mRNA; NaBT 2.5 mM pretreatment 6 h, then 100 nM NT): prevented NT-stimulated c-myc induction
NT-induced COX-2 expression (COX-2 mRNA): blocked

Molecule: Cc1cc(O)c2c(c1)C(=O)c1cc(O)cc(O)c1C2=O [emodin]
phospho-ERK1/2 levels (phospho-ERK1/2): did not affect ERK1/2 levels

Molecule: Cn1cc(C2=C(c3ccc(Cl)cc3Cl)C(=O)NC2=O)c2ccccc21 [SB-216763]
NTR1 mRNA expression (NTR1 mRNA [1]; HT29 and SW480 cells, GSK-3β inhibitor over a time course): significantly upregulated NTR1 mRNA expression
NTR1 mRNA suppression resulting from NaBT treatment (NTR1 mRNA [1]; HT29 cells, pre-treated 30 min, then combination with NaBT for 6 h): partially attenuated

Molecule: Nc1ccccc1NC(=O)c1ccc(CNC(=O)OCc2cccnc2)cc1 [entinostat]
NTR1 mRNA expression (NTR1 mRNA [1]; [5]): suppressed NTR1
